Source: ChEMBL document CHEMBL5661984, “Allosteric ligands for the pharmacologically dark receptors GPR68 and GPR65” (Nature, 2015)
Activity calls are given as the source filed them. The calls are words filed in the database; no cut-off is given here.

Assays:
[1] = target: T1, G-protein coupled receptor 68 (Homo sapiens, UniProt Q15743); test: Binding affinity to GPR68 expressed in human HEK293T cells assessed as cAMP production in presence of H+ proton by Split-luciferase based luminescence counter analysis; assay type: cell-based; settings: filed as positive allosteric modulator
T1 sequence (Q15743 whole entry): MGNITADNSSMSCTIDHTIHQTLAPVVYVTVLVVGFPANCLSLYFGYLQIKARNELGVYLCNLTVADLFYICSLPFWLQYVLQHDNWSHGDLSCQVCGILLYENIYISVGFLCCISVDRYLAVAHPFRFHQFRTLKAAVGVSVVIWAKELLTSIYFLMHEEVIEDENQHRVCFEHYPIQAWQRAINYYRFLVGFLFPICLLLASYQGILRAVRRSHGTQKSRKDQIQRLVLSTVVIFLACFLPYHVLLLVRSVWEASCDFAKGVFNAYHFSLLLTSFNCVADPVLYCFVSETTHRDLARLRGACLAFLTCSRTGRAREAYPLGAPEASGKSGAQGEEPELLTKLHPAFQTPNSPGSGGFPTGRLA
Procedure, shortened: (§1)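 Proton concentration-response of GPR68 (wild type or E160A/K/Q, R189L/M, H269F mutants) in transiently transfected HEK293-T cells. Read-out: GloSensor cAMP, with luciferin loading 90 min at 37°C at pH 8.4. Run with and without increasing modulator concentrations; 20 min at room temperature before luminescence. Proton KA fixed to the proton EC50 without modulator. KB, τA, α, β fitted globally with an operational allosteric model. n=4.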

[2] = target: T1, G-protein coupled receptor 68; test: Positive allosteric modulator activity at GPR68 expressed in human HEK293T cells assessed as proton-mediated calcium release at 10 uM incubated for 10 mins by Fluo-4 Direct calcium dye based FLIPR assay (reference value: 1.30 %); assay type: functional, cell-based
[3] = Positive allosteric modulator activity at GPR68 E160K mutant transfected in human HEK293T cells assessed as proton-mediated calcium release at 10 uM incubated for 10 mins by Fluo-4 Direct calcium dye based FLIPR assay (reference value: 1.38 +/- 0.01 %); settings: HEK-293T, condition central nervous system disease
[4] = Positive allosteric modulator activity at GPR68 E160Q mutant transfected in human HEK293T cells assessed as proton-mediated calcium release at 10 uM incubated for 10 mins by Fluo-4 Direct calcium dye based FLIPR assay (reference value: 1.25 +/- 0.01 %); settings: HEK-293T, condition central nervous system disease
[5] = Positive allosteric modulator activity at GPR68 R189L mutant transfected in human HEK293T cells assessed as proton-mediated calcium release at 10 uM incubated for 10 mins by Fluo-4 Direct calcium dye based FLIPR assay (reference value: 1.42 +/- 0.01 %); settings: HEK-293T, condition central nervous system disease
[6] = Positive allosteric modulator activity at GPR68 R189M mutant transfected in human HEK293T cells assessed as proton-mediated calcium release at 10 uM incubated for 10 mins by Fluo-4 Direct calcium dye based FLIPR assay (reference value: 1.43 +/- 0.01 %); settings: HEK-293T, condition central nervous system disease
[7] = Positive allosteric modulator activity at GPR68 H269F mutant transfected in human HEK293T cells assessed as proton-mediated calcium release at 10 uM incubated for 10 mins by Fluo-4 Direct calcium dye based FLIPR assay (reference value: 1.57 +/- 0.01 %); settings: HEK-293T, condition central nervous system disease
[8] = Positive allosteric modulator activity at GPR68 E160K mutant transfected in human HEK293T cells assessed as proton-mediated calcium release at 10 uM incubated for 10 mins by Fluo-4 Direct calcium dye based FLIPR assay (reference value: 6.79 +/- 0.02); assay type: cell-based; settings: HEK-293T
[9] = Positive allosteric modulator activity at GPR68 E160Q mutant transfected in human HEK293T cells assessed as proton-mediated calcium release at 10 uM incubated for 10 mins by Fluo-4 Direct calcium dye based FLIPR assay (reference value: 6.86 +/- 0.04); assay type: cell-based; settings: HEK-293T
[10] = Positive allosteric modulator activity at GPR68 R189L mutant transfected in human HEK293T cells assessed as proton-mediated calcium release at 10 uM incubated for 10 mins by Fluo-4 Direct calcium dye based FLIPR assay (reference value: 6.85 +/- 0.02); assay type: cell-based; settings: HEK-293T
[11] = Positive allosteric modulator activity at GPR68 R189M mutant transfected in human HEK293T cells assessed as proton-mediated calcium release at 10 uM incubated for 10 mins by Fluo-4 Direct calcium dye based FLIPR assay (reference value: 6.77 +/- 0.01); assay type: cell-based; settings: HEK-293T
[12] = Positive allosteric modulator activity at GPR68 H269F mutant transfected in human HEK293T cells assessed as proton-mediated calcium release at 10 uM incubated for 10 mins by Fluo-4 Direct calcium dye based FLIPR assay (reference value: 6.44 +/- 0.02); assay type: cell-based; settings: HEK-293T
[13] = target: T1, G-protein coupled receptor 68; test: Positive allosteric modulator activity at GPR68 expressed in human HEK293T cells assessed as cAMP production in presence of H+ proton by Split-luciferase based luminescence counter analysis (reference value: 26.4 to 43.8 %); assay type: functional, cell-based; settings: filed as positive allosteric modulator; procedure, shortened: as §1
[14] = target: T1, G-protein coupled receptor 68; test: Positive allosteric modulator activity at GPR68 expressed in human HEK293T cells assessed as cAMP production in presence of H+ proton by Split-luciferase based luminescence counter analysis (reference value: 6.53 to 6.72); assay type: functional, cell-based
[15] = target: C-X-C chemokine receptor type 4 (Homo sapiens) (UniProt P61073); test: Agonist activity against CXCR4 receptor (unknown origin) transfected in human HEK293T cells at 10 uM incubated for 15 mins in presence of CXCL12 by luminescence counter analysis; assay type: functional, cell-based
Sequence of C-X-C chemokine receptor type 4 (Homo sapiens) (P61073 whole entry): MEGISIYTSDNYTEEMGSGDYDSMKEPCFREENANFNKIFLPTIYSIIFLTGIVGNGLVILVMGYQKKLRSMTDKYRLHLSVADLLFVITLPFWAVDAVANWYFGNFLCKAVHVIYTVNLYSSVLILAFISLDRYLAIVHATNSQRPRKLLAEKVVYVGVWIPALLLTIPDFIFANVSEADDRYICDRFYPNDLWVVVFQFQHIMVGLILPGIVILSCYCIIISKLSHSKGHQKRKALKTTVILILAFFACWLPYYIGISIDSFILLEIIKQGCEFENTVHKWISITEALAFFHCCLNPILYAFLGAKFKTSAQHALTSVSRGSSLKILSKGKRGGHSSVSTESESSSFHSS
Procedure, shortened: (§2)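 HEK293-T cells transiently transfected with CXCR4 and the GloSensor cAMP reporter, plated in DMEM with 1% dialyzed FBS. Test compound at 10 μM in 20 mM HEPES/HBSS, pH 7.4, 15 min at room temperature. Agonist mode: luciferin (4 mM final) plus 200 nM isoproterenol added, 20 min. Antagonist mode: compound 10 min, then reference agonist at EC80 for 10 min, then luciferin/isoproterenol. Luminescence read. CXCL12 (1 or 3 μM) is the agonist control and AMD3100 (10 μM) the antagonist control. n=2.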

[16] = target: C-X-C chemokine receptor type 4 (Homo sapiens) (UniProt P61073); test: Antagonist activity against CXCR4 receptor (unknown origin) transfected in human HEK293T cells at 10 uM incubated for 15 mins in presence of AMD3100 by luminescence counter analysis; assay type: functional, cell-based; procedure, shortened: as §2
[17] = target: T2, G-protein coupled receptor 65 (Homo sapiens, UniProt Q8IYL9); test: Antagonist activity against GPR65 (unknown origin) transfected in human HEK293T cells incubated for 15 mins by luminescence counter analysis; assay type: functional, cell-based; settings: for Activity: filed as antagonist
T2 sequence (Q8IYL9 whole entry): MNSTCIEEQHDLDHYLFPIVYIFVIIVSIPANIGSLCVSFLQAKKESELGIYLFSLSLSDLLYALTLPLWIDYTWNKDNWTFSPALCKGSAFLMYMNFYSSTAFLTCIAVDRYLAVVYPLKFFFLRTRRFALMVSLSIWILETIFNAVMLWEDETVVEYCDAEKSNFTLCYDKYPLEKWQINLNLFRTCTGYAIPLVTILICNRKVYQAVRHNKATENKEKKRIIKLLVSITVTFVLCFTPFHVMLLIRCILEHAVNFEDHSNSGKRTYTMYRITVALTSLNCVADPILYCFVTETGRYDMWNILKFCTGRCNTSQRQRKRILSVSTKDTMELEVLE
Procedure, shortened: (§3)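 GloSensor split-luciferase cAMP assay. HEK293-T cells transiently co-transfected with GPR65 (wild type or the D153A, R187L, F242A or Y272A mutant) and GloSensor 7A reporter. Cells plated in DMEM with 1% dialyzed FBS for at least 6 h, then loaded with luciferin (4 mM, in drug buffer pH 8.4) for 90 min at 37°C. Compounds added at set pH in HBSS with 10 mM HEPES/10 mM MES, with TAPS for higher pH. Luminescence read after about 20 min at room temperature. Data normalized to buffer basal and fitted to a 4-parameter logistic.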

[18] = target: T2, G-protein coupled receptor 65; test: Agonist activity against GPR65 (unknown origin) transfected in human HEK293T cells on pH 6.80 to 7.40 at 30 uM incubated for 15 mins by luminescence counter analysis; assay type: functional, cell-based
[19] = system: HEK293T; test: Antagonist activity against GPR65 R187L mutant (unknown origin) transfected in human HEK293T cells incubated for 15 mins by luminescence counter analysis; assay type: cell-based; settings: filed as antagonist; procedure, shortened: as §3
[20] = system: HEK293T; test: Antagonist activity against GPR65 F242A mutant (unknown origin) transfected in human HEK293T cells incubated for 15 mins by luminescence counter analysis; assay type: cell-based; settings: filed as antagonist; procedure, shortened: as §3
[21] = system: HEK293T; test: Antagonist activity against GPR65 Y272A mutant (unknown origin) transfected in human HEK293T cells incubated for 15 mins by luminescence counter analysis; assay type: cell-based; settings: filed as antagonist; procedure, shortened: as §3
[22] = Antagonist activity against GPR65 D153A mutant (unknown origin) transfected in human HEK293T cells incubated for 15 mins by luminescence counter analysis; assay type: cell-based; settings: HEK-293T, 0.25 h; procedure, shortened: as §3
[23] = target: T2, G-protein coupled receptor 65; test: Antagonist activity against GPR65 (unknown origin) transfected in human HEK293T cells incubated for 15 mins by luminescence counter analysis relative to control; assay type: functional, cell-based; procedure, shortened: as §3
[24] = Antagonist activity against GPR65 D153A mutant (unknown origin) transfected in human HEK293T cells incubated for 15 mins by luminescence counter analysis relative to control; settings: HEK-293T, 0.25 h, condition central nervous system disease; procedure, shortened: as §3

## Nc1nc(NCCCCc2ccccc2)nc(-c2ccccc2CO)n1
[1]
  pKb: 5.82

## CCCCNc1c(C(=O)OCC)c(C)nc2c1cnn2CC
[1]
  pKb: 5.2

## Nc1nc(NCc2ccccc2)nc(-c2cc(F)cc(F)c2)n1
[2]
  Emax: 1.24%
[3]
  Emax at 10 µM: 1.38%
[4]
  Emax at 10 µM: 1.11%
[5]
  Emax at 10 µM: 1.49%
[6]
  Emax at 10 µM: 1.41%
[7]
  Emax at 10 µM: 1.63%
[8]
  EC50: 0.141 µM
[9]
  EC50: 0.102 µM
[10]
  EC50: 0.105 µM
[11]
  EC50: 0.141 µM
[12]
  EC50: 0.324 µM
[13]
  Emax: 70.7%
[14]
  EC50: 0.11 µM

## O=C1CN=C(c2ccccc2F)c2cc(Cl)ccc2N1
[15]
  Activity: inactive
[16]
  Activity: inactive

## Nc1nc(NCc2cccc(F)c2)nc(-c2cccc(F)c2N)n1
[1]
  pKb: 3.88

## Nc1nc(NCCCc2ccccc2)nc(-c2ccccc2CO)n1
[1]
  pKb: 5.75

## Nc1nc(NCc2ccccc2F)nc(-c2ccc(F)cc2N)n1
[1]
  pKb: 4.23

## O=C1N[C@H](c2ccccc2[N+](=O)[O-])c2c(-c3ccccc3)n[nH]c21
[13]
  Emax: 50.8%
[14]
  EC50: 0.186 µM
[1]
  pKb: 5.48

## Nc1nc(NCc2cccc(F)c2)nc(-c2cc(F)c(F)cc2N)n1
[1]
  pKb: 4.66

## O=C(Nc1nc(-c2ccc3c(c2)OCCO3)cs1)c1csnn1
[17]
  Activity: Active

## Nc1nc(NCc2cccc(F)c2)nc(-c2ccc(F)c(F)c2CO)n1
[1]
  pKb: 4.01

## Nc1nc(-c2ccc(Cl)c(Cl)c2)c(-c2ccncc2)s1
[1]
  pKb: 7.51

## O=C1CCc2cc(-c3csc(NC(=O)c4ccc(-c5ccccc5F)o4)n3)ccc2N1
[17]
  Activity: Active

## Nc1nc(NCc2ccccc2)nc(-c2ccc(CO)cc2)n1
[1]
  pKb: 4.93

## COc1ccc(-c2csc(NC(=O)CSc3nc[nH]n3)n2)cc1OC
[18]
  Activity: inactive
[17]
  EC50: 0.501 µM
[19]
  Activity: Active
[20]
  Activity: Active
[21]
  Activity: Active
[22]
  EC50: 6.31 µM
[23]
  Emax: 2.2%
[24]
  Emax: 1.5%

## OC1CCC(Nc2nc(-c3ccccc3)nc3[nH]ccc23)CC1 (stereo unspecified)
[1]
  pKb: 6.2

## Nc1nc(NCc2ccccc2)nc(-c2ccccc2N)n1
[13]
  Emax: 50.2%
[14]
  EC50: 0.0631 µM
[1]
  pKb: 5.22
